In ChEMBL document CHEMBL3351971 (Bioorg Med Chem, 2014):
≈ marks a conversion by molar mass, not a printed value. Calls of active or inactive are those of the source. The calls are words filed in the database; no cut-off is given here.

Tests used:
[1] = test system: Leishmania infantum; assay: Antileishmanial activity against intracellular Leishmania infantum chagasi MHOM/BR/00/1669 amastigotes infected in BALB/c mouse assessed as inhibition of parasite growth in liver at 100 mg/kg, ip once daily treated after 30 days post infection for 30 days; assay type: functional, organism-based; set-up: dose 100 mg/kg
Method in brief: (§1)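 Male BALB/c mice, 21 days old, infected IP with 1×10^7 Ficoll-purified metacyclic promastigotes; infection confirmed by liver and spleen imprints at 35 days. Compounds given IP at 100 mg/kg once daily for 30 days, 0.5 mL injected, n = 5 per group. Controls were Glucantime (80 mg/Kg intramuscular) and water. Liver and spleen collected afterwards; amastigotes detected qualitatively by anti-Leishmania immunohistochemistry with DAB.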

[2] = test system: Leishmania infantum; assay: Antileishmanial activity against intracellular Leishmania infantum chagasi MHOM/BR/00/1669 amastigotes infected in BALB/c mouse assessed as inhibition of parasite growth in spleen at 100 mg/kg, ip once daily treated after 30 days post infection for 30 days; assay type: functional, organism-based; set-up: dose 100 mg/kg; method in brief: as §1
[3] = Cytotoxicity against mouse RAW264.7 cells assessed as cell survival at 100 ug/ml after 48 hrs by MTT assay; assay type: cell-based; settings: read-out: Survival
Method in brief: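 RAW 264.7 cells were seeded at 4×10^4/well. Compounds were dissolved at 0.2% in ethanol and diluted in M199 medium, highest concentration 100 µg/mL. Cells were exposed for 48 h at 37 °C in humidified 5% CO2, with […] vehicle controls. Viability was read by MTT.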

[4] = test system: Leishmania infantum; assay: Antileishmanial activity against intracellular Leishmania infantum chagasi MHOM/BR/00/1669 amastigotes infected in mouse RAW264.7 cells assessed as inhibition of parasite growth after 48 hrs; assay type: functional, organism-based; settings: chagasi MHOM/BR/00/1669, RAW264.7, 48 h
Method in brief: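 RAW 264.7 macrophages (4×10^5/well, RPMI-1640 + 10% FBS) adhered for 24 h, then infected with promastigotes at 1:10 for 2 h. Non-adherent parasites rinsed off and cells held 72 h. Compounds added from ethanol stocks in six two-fold dilutions for 48 h at 37 °C, 5% CO2. Amastigotes detected by cell ELISA (saponin permeabilization, rabbit anti-Leishmania serum 1:500, peroxidase anti-rabbit, OPD, 492 nm).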

[5] = test system: Leishmania infantum; assay: Antileishmanial activity against axenically cultured Leishmania infantum chagasi MHOM/BR/00/1669 promastigotes assessed as inhibition of parasite growth after 24 hrs; settings: chagasi MHOM/BR/00/1669, 24 h

Compound | Activity [1] | Activity [2] | viability at 48 h, 100 ug/ml [3] [%] | EC50 [4] [µg/mL] | EC50 [5] [µg/mL]
CC(=O)Oc1cc(C)ccc1C(C)C | Active | inactive | > 100 | 10.9 (≈ 57 µM) | 9.07 (≈ 47.2 µM)
Cc1ccc(C(C)C)c(OC(=O)c2ccccc2)c1 | Active | Active | 63.6 | 15.1 (≈ 59.3 µM) | 8.67 (≈ 34.1 µM)
C[C@@H]1[C@H](O)[C@@H](C)/C=C/C=C/C=C/C=C/C=C/C=C/C=C/[C@H](O[C@@H]2O[C@H](C)[C@@H](O)[C@H](N)[C@@H]2O)C[C@@H]2O[C@](O)(C[C@@H](O)C[C@@H](O)[C@H](O)CC[C@@H](O)C[C@@H](O)CC(=O)O[C@H]1C)C[C@H](O)[C@H]2C(=O)O [AMPHOTERICIN B] |  |  | 98.5 | 20.4 (≈ 22.1 µM) | 
C=CCc1ccc(O)c(OC)c1 [EUGENOL] |  |  | 29 | 20.8 (≈ 127 µM) | 56.1 (≈ 342 µM)
C=CCc1ccc(OC(C)=O)c(OC)c1 [EUGENYL ACETATE] | Active | Active | > 100 | 18.5 | 23.2
C=CCc1ccc(OC(=O)c2ccccc2)c(OC)c1 [EUGENYL BENZOAT] | Active | Active | 97.7 | 14.9 (≈ 55.6 µM) | 10.6 (≈ 39.4 µM)
N=C(N)c1ccc(OCCCCCOc2ccc(C(=N)N)cc2)cc1 [PENTAMIDINE] |  |  | 85.6 |  | 5.3 (≈ 15.6 µM)
Cc1ccc(C(C)C)c(O)c1 [THYMOL] |  |  | 36.5 | 23.9 (≈ 159 µM) | 
MEGLUMINE ANTIMONATE |  | inactive |  |  | 
